Experimental data from ChEMBL document CHEMBL1128543, “Computer-aided design and synthesis of 5-substituted tryptamines and their pharmacology at the 5-HT1D receptor: discovery of compounds with potential anti-migraine properties” (J Med Chem, 1995).

Columns and labels:
Conditions in all cases: Oryctolagus cuniculus
[1] = target: 5-hydroxytryptamine receptor 1D (Homo sapiens) (UniProt P28221); test: The compound was tested for binding affinity against 5-HT1D receptor
Outline: (§1)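 Rabbit saphenous vein rings (male New Zealand White; 4–5 mm) mounted on tungsten wires in Krebs–Henseleit buffer, pH 7.4, 37 °C, gassed with 95% O2/5% CO2, at 2 g passive force. Pretreated for 30 min with pargyline (500 μM) and phenoxybenzamine (0.3 μM), then washed. Cumulative 5-HT curve, then after 60 min a test agonist curve. Potency is p[A50]; α is test maximum/5-HT maximum; n ≥ 3.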

[2] = target: 5-hydroxytryptamine receptor 2A (Homo sapiens) (UniProt P28223)
Chain of 5-hydroxytryptamine receptor 2A (Homo sapiens) (P28223 whole entry): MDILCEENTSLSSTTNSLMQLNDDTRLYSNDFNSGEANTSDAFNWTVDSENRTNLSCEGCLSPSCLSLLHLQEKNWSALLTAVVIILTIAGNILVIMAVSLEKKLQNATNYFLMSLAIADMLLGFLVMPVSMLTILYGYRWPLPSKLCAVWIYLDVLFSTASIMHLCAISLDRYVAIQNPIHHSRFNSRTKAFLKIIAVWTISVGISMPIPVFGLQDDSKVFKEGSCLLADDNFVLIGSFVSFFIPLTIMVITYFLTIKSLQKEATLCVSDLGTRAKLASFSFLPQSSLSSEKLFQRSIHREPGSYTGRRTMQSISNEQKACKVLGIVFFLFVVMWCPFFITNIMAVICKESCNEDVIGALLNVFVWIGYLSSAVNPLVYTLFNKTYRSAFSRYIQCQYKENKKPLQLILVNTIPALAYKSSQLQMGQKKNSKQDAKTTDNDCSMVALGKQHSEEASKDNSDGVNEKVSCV

[3] = target: 5-hydroxytryptamine receptor 1D (Homo sapiens) (UniProt P28221); test: The compound was tested for intrinsic activity against 5-HT1D receptor; outline: as §1

Chain of 5-hydroxytryptamine receptor 1D (Homo sapiens) (P28221 whole entry): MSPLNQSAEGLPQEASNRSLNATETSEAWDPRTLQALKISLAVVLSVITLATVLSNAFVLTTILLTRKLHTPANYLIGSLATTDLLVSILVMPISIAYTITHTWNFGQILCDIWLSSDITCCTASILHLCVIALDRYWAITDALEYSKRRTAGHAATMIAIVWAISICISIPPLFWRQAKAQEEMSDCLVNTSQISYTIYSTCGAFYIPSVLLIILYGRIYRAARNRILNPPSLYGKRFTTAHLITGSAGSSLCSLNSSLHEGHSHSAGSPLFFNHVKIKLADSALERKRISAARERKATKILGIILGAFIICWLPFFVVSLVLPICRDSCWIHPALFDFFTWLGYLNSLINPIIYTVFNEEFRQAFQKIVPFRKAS

SMILES	p[A50] [1]	p[A50] [2]	Intrinsic activity [3]
CN1C(=O)NC(Cc2ccc3[nH]cc(CCN)c3c2)C1=O (stereo not drawn)	4.8	4	
O=C(c1ccc(F)cc1)C1CCN(CCn2c(=O)[nH]c3ccccc3c2=O)CC1	6	9.1	
NCCc1c[nH]c2ccc(CCC3NC(=O)N(Cc4ccccc4)C3=O)cc12 (stereo not drawn)	6.7	< 4.5	0.9
NCCc1c[nH]c2ccc(CC3NC(=O)N(CCc4ccccc4)C3=O)cc12 (stereo not drawn)	6.7	4.5	0.67
O=C1CC2(CCCC2)CC(=O)N1CCCCN1CCN(c2ncccn2)CC1	4.5		
CN(C)CCc1c[nH]c2ccc(CCN3C(=O)CNC3=O)cc12	6.1	< 4.5	0.5
CN1C(=O)NC[C@@H]1Cc1ccc2[nH]cc(CCN)c2c1	6.9	5	0.88
COC(=O)c1ccc(CC2NC(=O)N(CCc3ccc4[nH]cc(CCN)c4c3)C2=O)cc1 (stereo not drawn)	7.3	< 4.5	0.7
CN1C(=O)N(Cc2ccccc2)C(=O)C1Cc1ccc2[nH]cc(CCN)c2c1 (stereo not drawn)	6	< 4.5	1
CNC(=O)c1cccc(CN2C(=O)NC(Cc3ccc4[nH]cc(CCN)c4c3)C2=O)c1 (stereo not drawn)	5.8	4.3	0.71
C[C@@H](CO)NC(=O)[C@@H]1C=C2c3cccc4[nH]cc(c34)C[C@H]2N(C)C1	9		0.9
CN(C)CCc1c[nH]c2ccc(O)cc12	7.3	6.8	0.92
NCCc1c[nH]c2ccc(C(N)=O)cc12	8.1	5.9	0.84
CN(C)CCc1c[nH]c2ccc(CC3NC(=O)N(Cc4ccccc4)C3=O)cc12 (stereo not drawn)	5.6	< 4.5	
NCCc1c[nH]c2ccc(CC3NC(=O)N(Cc4cccc(NC(=O)c5ccccc5)c4)C3=O)cc12 (stereo not drawn)	7.3	4.6	0.85
O=C1NCN(c2ccccc2)C12CCN(CC1COc3ccccc3O1)CC2 (stereo not drawn)	5.1	6.2	
Cn1c(Cc2ccc3[nH]cc(CCN)c3c2)cn(Cc2ccccc2)c1=O	7.1	6.3	0.95
CN(C)CCc1c[nH]c2ccc(CC3NC(=O)N(Cc4ccc(Oc5ccccc5)cc4)C3=O)cc12 (stereo not drawn)	7.4	4.7	0.79
NCCc1c[nH]c2ccc(CC3NC(=O)N(Cc4ccccc4)C3=O)cc12 (stereo not drawn)	6.1	4	0.72
CS(=O)(=O)Nc1ccc(CC2NC(=O)N(CCc3ccc4[nH]cc(CCN)c4c3)C2=O)cc1 (stereo not drawn)	7.4	5.2	0.8
CN(C)CCc1c[nH]c2ccc(C[C@H]3CNC(=O)N3C)cc12	7	< 4.5	1
CNCCc1c[nH]c2ccc(CCN3C(=O)CNC3=O)cc12	6.7	< 4.5	0.7
CNCCc1c[nH]c2ccc(CCN3C(=O)NC(Cc4cccc(NC(C)=O)c4)C3=O)cc12 (stereo not drawn)	6.9	< 4.5	0.6
CCC(CO)NC(=O)[C@H]1C=C2c3cccc4c3c(cn4C)CC2N(C)C1 (stereo partly drawn)	6.7		0.64

SMILES	p[A50] [1]	p[A50] [2]	Intrinsic activity [3]
NCCc1c[nH]c2ccc(CC3NC(=O)N(Cc4ccc(-c5ccccc5)cc4)C3=O)cc12 (stereo not drawn)	6.7		0.6
CS(=O)(=O)Nc1cccc(CC2NC(=O)N(CCc3ccc4[nH]cc(CCN)c4c3)C2=O)c1 (stereo not drawn)	7.2	< 4.5	0.8
O=C1CC2(CCCC2)CS(=O)(=O)N1CCCCN1CCN(c2ncccn2)CC1	4.9	5.1	
CC(=O)Nc1cccc(CC2NC(=O)N(CCc3ccc4[nH]cc(CCN(C)C)c4c3)C2=O)c1 (stereo not drawn)	7.2	< 4.5	0.6
NCCc1c[nH]c2ccc(CC3NC(=O)N(Cc4ccc(C(=O)Nc5ccccc5)cc4)C3=O)cc12 (stereo not drawn)	5.9	4.5	0.7
CC(=O)Nc1ccc(CN2C(=O)NC(Cc3ccc4[nH]cc(CCN)c4c3)C2=O)cc1 (stereo not drawn)	5.8		0.81
CNS(=O)(=O)Cc1ccc2[nH]cc(CCN(C)C)c2c1	6.6		0.83
NCCc1c[nH]c2ccccc12	6.9	6.1	0.86
CN1C(=O)N(Cc2ccccc2)CC1Cc1ccc2[nH]cc(CCN)c2c1 (stereo not drawn)	7.5	5	
Cc1ccc2[nH]cc(CCN)c2c1	6.1	6.2	1
CCCNC(=O)c1cccc(CN2C(=O)NC(Cc3ccc4[nH]cc(CCN)c4c3)C2=O)c1 (stereo not drawn)	6.8	4.5	0.99
CN(C)CCc1c[nH]c2ccc(CCN3C(=O)NC(Cc4ccc(NS(C)(=O)=O)cc4)C3=O)cc12 (stereo not drawn)	7.4	< 4.5	0.6
NCCc1c[nH]c2ccc(CC3NC(=O)N(CCCc4ccccc4)C3=O)cc12 (stereo not drawn)	6.6	< 4.5	0.93
CN(C)CCc1c[nH]c2ccc(CC3NC(=O)N(CCc4ccccc4)C3=O)cc12 (stereo not drawn)	6		0.39
CC(=O)Nc1cccc(CC2NC(=O)N(CCc3ccc4[nH]cc(CCN)c4c3)C2=O)c1 (stereo not drawn)	7	< 4.5	0.7
CN(C)CCc1c[nH]c2ccc(CC3NC(=O)N(Cc4cccc(NC(=O)c5ccccc5)c4)C3=O)cc12 (stereo not drawn)	6.3	5	0.55
CN(C)CCc1c[nH]c2ccc(CCN3C(=O)NC(Cc4ccc([N+](=O)[O-])cc4)C3=O)cc12 (stereo not drawn)	6.8	< 4.5	0.6
CN(C)CCc1c[nH]c2ccc(CCC3NC(=O)N(Cc4ccccc4)C3=O)cc12 (stereo not drawn)	6.3	5.9	0.2
CS(=O)(=O)Nc1ccc(C[C@H]2NC(=O)N(CCc3ccc4[nH]cc(CCN)c4c3)C2=O)cc1	7.1	5.3	0.7
NCCc1c[nH]c2ccc(CC3NC(=O)N(Cc4cccc(C(=O)Nc5ccccc5)c4)C3=O)cc12 (stereo not drawn)	6.6	3.9	0.53
CN(C)CCc1c[nH]c2ccc(CCN3C(=O)N[C@@H](Cc4ccc(NS(C)(=O)=O)cc4)C3=O)cc12	7.4	< 4.5	0.6
O=C(CCCN1CCC2(CC1)C(=O)NCN2c1ccccc1)c1ccc(F)cc1	5.8	9.7	
COc1ccc2[nH]cc(C3=CCNCC3)c2c1	7.1		0.89
NCCc1c[nH]c2ccc(CC3NC(=O)N(Cc4cccc(Oc5ccccc5)c4)C3=O)cc12 (stereo not drawn)	7.4	4.7	0.79
